Assay results pooled from the literature.
Each line is one published result; the experiments were not run side by side.
Target: Tyrosine-protein kinase ABL2 (ABL2, Homo sapiens, UniProt P42684)

| SMILES | observed | action | technique | concentration | measurement | value |
| --- | --- | --- | --- | --- | --- | --- |
| Cc1cnc(NC2CCOCC2)nc1-n1cnc(C(=O)NC(CN)c2cc(F)cc(Cl)c2)c1 (stereo not drawn) | enzyme activity | inhibitor | radiometric | 1 µM | remaining activity | 87% |
| CCCOc1ccc(OC)c(F)c1C(=O)c1ccc(C(=O)N[C@@H]2CNC[C@H]2NC(=O)c2ccc3[nH]ncc3c2)cc1 | enzyme activity | inhibitor |  | 10 µM | remaining activity | 89% |
| CCN(CC)CCNC(=O)c1c(C)[nH]c(/C=C2\C(=O)Nc3ccc(F)cc32)c1C | binding |  | competition with immobilised ligand | 10 µM | inhibition | 77% |
| COc1cc(-c2cn(C3CCc4ccccc4N(CC(F)(F)F)C3=O)nn2)ccc1-n1ccc(C)n1 (stereo not drawn) | cell-free assay |  | competition with immobilised ligand | 1 µM | remaining binding | 100% |
| CNC(=O)c1cc(Oc2ccc(NC(=O)Nc3ccc(Cl)c(C(F)(F)F)c3)cc2)ccn1 | enzyme activity | inhibitor |  | 0.3 µM | inhibition | 11% |
| CN(C)c1ncnc(-c2ccc3nc(Nc4cc(CN5CCN(C(=O)CC(F)(F)F)CC5)ccn4)[nH]c3c2)c1Cl | cell-free assay |  | competition with immobilised ligand | 1 µM | remaining binding | 71% |
| O=C(Nc1cnn(-c2csc(C(=O)NC3COC3)c2)c1)Nc1c(F)cccc1Cl | enzyme activity | inhibitor |  | 5 µM | remaining activity | 88.7% |
| CC(=O)N1CCC(c2ccc(C(=O)NC3=NCCN3)cc2C(F)(F)F)CC1 | cell-free assay |  | competition with immobilised ligand | 1 µM | remaining binding | 100% |
| N#CCCc1ccc2c(c1)-c1[nH]c3ccc([N+](=O)[O-])cc3c1CC(=O)N2 | cell-free assay |  |  | 0.5 µM | remaining signal | 49.8% |
| O=C1NC(c2ccccn2)Sc2ccccc21 (stereo not drawn) | cell-free assay |  | competition with immobilised ligand | 1 µM | remaining binding | 85% |
| O=C1NC(=O)c2cc(Nc3ccc(F)cc3)c(Nc3ccc(F)cc3)cc21 | cell-free assay |  |  | 0.5 µM | remaining signal | 89.6% |
| COc1cc2ncnc(Nc3ccc(Oc4ccccc4)c(C)c3C)c2cc1OC | enzyme activity | inhibitor |  | 1 µM | inhibition | 6% |
| Cc1ccc(NC(=O)c2ccc(C)c(C(F)(F)F)c2)cc1C#Cc1nn(C2CCC(O)CC2)c2ncnc(N)c12 (stereo not drawn) | cell-free assay |  |  | 10 µM | remaining signal | 0% |
| CCCS(=O)(=O)Nc1ccc(F)c(C(=O)c2c[nH]c3ncc(-c4ccc(Cl)cc4)cc23)c1F | enzyme activity | inhibitor |  | 1 µM | inhibition | < 20% |
| Nc1ncnc2occ(-c3ccc(NC(=O)Nc4cc(C(F)(F)F)ccc4F)cc3)c12 | cell-free assay | inhibitor |  | 20 µM | remaining signal | 0.65% |
| CN(C(=O)c1ccccc1)c1cc(N(C)c2ccc3c(c2)CCc2ccc(C(=O)NCCN4CCOCC4)cc2C3=O)ccc1F | cell-free assay |  | competition with immobilised ligand | 1 µM | remaining binding | 100% |
| Cc1sc(C(=O)NC2COC2)cc1-n1cc(NC(=O)Nc2c(F)cccc2Cl)cn1 | enzyme activity | inhibitor |  | 10 µM | remaining activity | 123% |
| Cc1ccc(Nc2nccc(N(C)c3ccc4c(C)n(C)nc4c3)n2)cc1S(N)(=O)=O | enzyme activity | inhibitor |  | 10 µM | inhibition | 84% |
| CC(C)(O)[C@H]1CC[C@H](Nc2ccc3ncc(-c4cccc(C(F)(F)F)c4)n3n2)CC1 | enzyme activity | inhibitor |  | 1 µM | remaining activity | 76.5% |
| C=CC(=O)Nc1cc(Nc2nccc(Nc3cc(Cl)c(F)cc3C(C)(C)O)n2)c(OC)cc1N1CC[C@@H](N(C)C)C1 | enzyme activity | inhibitor |  | 1 µM | inhibition | 18% |
| CC(C)(C)c1nc2c(s1)c1nc(N)ncc1c1ccc(NS(=O)(=O)c3c(F)cccc3F)c(F)c12 | enzyme activity | inhibitor | radiometric | 1 µM | remaining activity | 99% |
